# Source: PubChem BioAssay (several laboratories)
# aDG glyco act – alpha-DG glycosylation activation. Pro5-aDG cells, alpha-DG glycosylation AlphaScreen (IIH6); 0% Pro5, 100% B10-LARGE cell signal. AID 624168. 0.22% of 360,000 active. activation, % at 10 µM;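 active means activation of at least 8% versus controls, or a plate z-score of at least 8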;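 further: Pro5 are CHO cells carrying HIG-tagged alpha-DG that lacks glycosylation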
# NR2E3 ag-1 – agonists of human NR2E3 nuclear receptor | CHO-S Gal4-NCOR/VP16-NR2E3 two-hybrid, luciferase | inhibition of corepressor binding, % at 3.98 µM | 0.35% of 360,000 active;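 active means inhibition above the mean of all tested compounds plus 3 SD, cut at about 70% in these data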;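 further: 0% = DMSO with NR2E3 transfected cells and 100% = cells lacking NR2E3 construct; higher means lower luciferase signal from less NR2E3 corepressor binding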
# Target sequence (Q9Y5X4 whole entry, looked up, the tested form may be a part): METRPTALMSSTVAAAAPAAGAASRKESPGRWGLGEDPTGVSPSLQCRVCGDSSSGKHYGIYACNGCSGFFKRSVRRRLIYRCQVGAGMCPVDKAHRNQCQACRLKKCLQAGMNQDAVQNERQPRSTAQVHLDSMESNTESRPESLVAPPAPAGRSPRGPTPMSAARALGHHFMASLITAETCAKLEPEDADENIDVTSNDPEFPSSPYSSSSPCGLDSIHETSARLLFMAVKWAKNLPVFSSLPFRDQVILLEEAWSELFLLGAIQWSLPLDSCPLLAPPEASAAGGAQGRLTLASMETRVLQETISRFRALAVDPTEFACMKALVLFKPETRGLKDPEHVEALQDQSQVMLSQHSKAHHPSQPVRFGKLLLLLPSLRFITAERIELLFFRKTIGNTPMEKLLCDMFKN
# 697 NFkB inh – lowers PMA/ionomycin-induced NF-kB signal in 697 B cells; 697 B-cell NF-kB luciferase reporter, 16 h; inhibition, % at 4 µM; 0.33% of 330,000 active; AID 435022; in the data active means inhibition above about 35%
# MPTP block – blocks calcium-induced mitochondrial swelling; isolated mouse mitochondria, Ca2+ swelling absorbance, 30 min; inhibition, % at 10 µM; 1.4% of 360,000 active; AID 602449;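 active means inhibition of 50% or more, scaled per plate between neutral and stimulator controls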;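 further: 0% = DMSO wells given calcium and 100% = 1 mM EGTA wells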
# NR2E3 ag-2 – activates human photoreceptor nuclear receptor NR2E3 | AID 2300 | 0.12% of 320,000 active | Q9Y5X4 | inhibition of corepressor binding, % at 4.78 µM | GST-NR2E3/biotin-RetCOR TR-FRET, 1536-well;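 active means percent inhibition above the cutoff of mean plus 3 SD of all tested compounds, set per screening campaign, cut at about 20% in these data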;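 further: 0% = DMSO wells and 100% = biotin wells as full block of FRET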
#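 Material: NR2E3–RetCOR corepressor complex | Quantity: 1.35 nM GST-tagged NR2E3 final | Schedule: 5 h at 4 °C | Replication: Singlicate compound wells | Reagent: RetCOR corepressor, biotinylated, 7 nM | Controls: Biotin wells as high control, 0.6% DMSO wells as low control | Signal: TR-FRET, Eu(K)-anti-GST donor, streptavidin-D2 acceptor, ex 340, em 617/671 nm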
# Jurkat NFkB inh – lowers PMA/ionomycin-induced NF-kB signal in Jurkat cells. PMA/ionomycin-induced NF-kB luciferase reporter, luminescence. 0.53% of 330,000 active. inhibition, % at 4 µM. AID 435003; in the data active means inhibition above about 50%
# NR2E3 ag confirm – NR2E3 agonism confirmed in two-hybrid assay; 51% of 2,300 active; shares compounds with NR2E3 ag-1; inhibition, % at 3.98 µM; CHO-S mammalian two-hybrid NR2E3-NCOR, luciferase luminescence;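 active means average inhibition above a cutoff equal to the mean inhibition of all tested compounds plus one SD, cut at about 70% in these data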;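 further: 0% = DMSO in NR2E3 cells and 100% = DMSO in cells lacking NR2E3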
# VP16 counter – reduces GAL4-VP16 reporter signal in NR2E3 counterscreen. shares compounds with NR2E3 ag-1. inhibition, % at 3.98 µM. CHO-S GAL4-VP16 luciferase reporter, luminescence. 29% of 2,300 active;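 active means mean inhibition above a cutoff equal to the average over all tested compounds plus one standard deviation, cut at about 70% in these data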;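 further: luciferase from a UAS reporter driven by GAL4-VP16 transactivation; 0% = DMSO with VP16-transfected cells and 100% = DMSO with cells lacking VP16; higher means less reporter light so more repression of VP16 activity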
# Active calls of the source: *; . = not tested or not shown. Sampled rows, rich in hits. Any-hit rate of the full collection: about 2.4%.
SMILES,aDG glyco act,NR2E3 ag-1,697 NFkB inh,MPTP block,NR2E3 ag-2,Jurkat NFkB inh,NR2E3 ag confirm,VP16 counter
O=C(NCc1cccs1)Nc1cccc(Cl)c1,0.6,-53.4,-9.9,1.5,0.7,-30.7,.,.
COc1ccc(C(=O)Nc2cccc3nc(C)ccc23)cc1OC,0.0,4.2,-6.9,-1.1,3.0,9.0,.,.
CC1CCN(C(=O)Cn2c3ccccc3c3nc4n(c(=O)c32)CCCS4)CC1,-0.6,-8.6,8.1,-1.1,-1.2,-4.0,.,.
CCCCc1nnc(NC(=O)Cc2ccc(S(=O)(=O)N3CCOCC3)s2)s1,-0.1,-6.4,25.3,0.6,0.6,-7.5,.,.
CCN1C(=O)c2cccc3c(S(=O)(=O)Nc4ncccc4C)ccc1c23,-0.1,-7.0,33.6,-0.2,-0.6,7.5,.,.
Cc1ccc(NS(=O)(=O)c2ccc(-c3coc(C)n3)cc2)c(Br)c1,-0.4,56.8,-12.0,6.2,-3.6,8.4,59.7,43.2
Cc1nnsc1C(=O)N1CCCC(C)(C(=O)NS(=O)(=O)C2CC2)C1 (stereo not given),0.6,10.8,.,-0.6,.,.,.,.
Cn1cc(NC(=O)OCc2ccc(Cl)cc2)c(C(F)(F)F)n1,-0.3,20.2,-51.5,2.4,1.0,14.2,.,.
CCCOC(=O)C(=O)NNc1ccccc1,1.8,26.3,0.7,1.0,-1.0,7.8,.,.
CC(C)CNS(=O)(=O)c1ccc(CCC(=O)N2CCN(Cc3ccc4c(c3)OCO4)CC2)cc1,1.1,14.0,-87.2,10.2,2.2,8.4,.,.
Cc1ccc(-c2nc(CSCC(=O)N3CCN(c4ccccn4)CC3)c(C)o2)cc1,1.6,82.8*,-24.8,15.8,-0.4,-2.3,87.3*,76.4*
CCn1c(C(=O)N2CCc3ccccc3C2)cc2oc3ccccc3c21,-0.1,-40.6,8.0,1.9,0.9,-10.5,.,.
CSC(=Nc1ccccc1)N=C(SCc1ccccc1)N(C)C,-0.3,86.1*,.,23.7,.,.,87.0*,53.1
COc1cc(/C=N/Nc2nc(Nc3ccccc3)nc(-n3nc(C)cc3C)n2)cc(OC)c1OC,-0.3,67.9,20.9,0.4,-1.1,39.1,-13.7,-44.8
Cc1cc(C)n2nc(CNS(=O)(=O)c3ccc(C(C)(C)C)cc3)nc2n1,-0.3,-20.5,.,-0.5,.,.,.,.
COc1ccc(NC(=O)C2CCCN2C(=O)NCc2ccccc2)c(OC)c1 (stereo not given),0.0,-17.2,-9.4,0.7,-0.4,-4.1,.,.
CSc1cccc(NS(=O)(=O)c2ccc(-c3coc(C)n3)cc2)c1,-0.1,93.2*,-29.1,5.0,-1.2,16.9,76.6*,60.1
CCCCCCn1cc(CN2CC(N3CCN(Cc4cccc(C)c4)CC3)CS2(=O)=O)nn1 (stereo not given),0.2,12.9,.,-0.3,.,.,.,.
CN(c1ccccc1)c1ccc(/C=C(/CCC(=O)O)c2nc3ccccc3s2)cc1[N+](=O)[O-],0.0,67.4,.,10.7,.,.,26.2,43.8
O=C1C(Cc2ccccc2)Nc2ncnc(N3CCc4ccccc4C3)c2N1Cc1ccc(Cl)cc1 (stereo not given),1.1,-11.6,-3.5,-0.6,-1.9,17.2,.,.
